Sampled rows, rich in hits. Any-hit rate of the full collection: about 2.1%.
EBV LMP1 NFkB – inhibitors of Epstein-Barr LMP1-induced NF-kappaB reporter. LMP1-induced NF-kappaB luciferase reporter cells, luminescence. inhibition, % at 12.5 µM. AID 504558. actives 0.69% (n = 350,000); in the data active = inhibition above about 41%;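 note: 0% = neutral control wells and 100% = reference inhibitor control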
Shn3 inh set2 – Schnurri-3 reporter inhibition in Clone20 osteoblasts; Clone20 osteoblast Shn3 3'UTR firefly luciferase, 24 h; actives 0.52% (n = 360,000); AID 588674; inhibition, % at 12.5 µM;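 active = mean inhibition of at least 75% with every replicate also reaching 75%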;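 note: 0% = median of neutral control wells and 100% = pilot-screen positive control compound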
EWS-Fli inh – inhibitors of EWS/Fli oncoprotein transcriptional activity; A673 NR0B1-luciferase reporter, viability-normalised; inhibition, % at 12.6 µM; actives 0.67% (n = 350,000);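 active = mean inhibition of at least 50% after viability correction, with every replicate also passing that limit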;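 note: firefly luciferase signal divided by Alamar Blue viability fluorescence both relative to DMSO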
FN deposition inh – fibronectin deposition inhibition | AH1F fibroblasts, Alexa488-fibronectin deposition fluorescence, overnight | inhibition, % at 12.6 µM | actives 0.086% (n = 350,000) | AID 743247;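 active = mean inhibition across replicates of 30% or more, regardless of how many single replicates reach that level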;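 note: positive control wells lacked labelled fibronectin entirely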
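Measured by – fluorescence 485/525 nm · System – AH1F fibroblast monolayer, labelled fibronectin deposition · Amount – 10000 cells per well · Buffer or medium – serum-reduced DMEM (2% serum) · Doses – single dose, pinned · Also added – fluorescent fibronectin at 24 nM final · Schedule – 1 h cell attachment, overnight exposure to compound and label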
aSyn UTR inh – 5' untranslated region of α-synuclein, MLPCN primary screen; alpha-synuclein 5'UTR reporter, inhibitor activity; actives 0.82% (n = 300,000); AID 1813; inhibition, % (tested at 7.5 µM); in the data active = inhibition above about 60%;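 note: H4 neuroglioblastoma cells stably carrying SNCA 5'UTR luciferase fusion; 0% = DMSO wells and 100% = positive control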
PAX8 reporter – PAX8 transcriptional activity inhibition; RMG-I TPO-luciferase reporter, SteadyGlo, 24 h; inhibition, % at 12.6 µM; actives 1.2% (n = 360,000);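 active = mean replicate inhibition at least 60% with every replicate also reaching 60%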;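 note: luciferase light reporting Pax8 driven TPO promoter activity; plate controls were median of neutral control wells for no effect and mitoxantrone controls for full effect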
Starred values were filed as active, the others as inactive; . = no result shown; ! = a repeat was not active.

SMILES	EBV LMP1 NFkB	Shn3 inh set2	EWS-Fli inh	FN deposition inh	aSyn UTR inh	PAX8 reporter
O=C1/C(=C\c2ccc(Cl)c(Cl)c2)CN(C(=O)CCN2CCOCC2)C/C1=C/c1ccc(Cl)c(Cl)c1	2.5	98.7*	55.7*	3.6	.	89.2*
COCCn1c(C)cc(C(=O)COC(=O)c2cccc(O)c2)c1C	82.1*	53.5	40.0	1.7	67.4*	39.3
COc1ccc(S(=O)(=O)Nc2cccc3c2O[C@@H](CN(C)Cc2ccc(C(=O)Nc4ccccc4N)cc2)[C@@H](C)CN([C@H](C)CO)C3=O)cc1	.	.	-8.7	.	.	-9.5
Oc1ccccc1C(Nc1nccs1)c1ccc2cccnc2c1O (stereo unspecified)	5.4	93.1*	-6.3	15.3	76.9*	58.7
O=C(Cc1ccc(-n2c(=O)c3sccc3n(CC(=O)Nc3ccccc3F)c2=O)cc1)NCc1ccco1	69.4*	60.0	12.1	-2.8	-13.5	28.2
CC1CCC(C(C)C)C(OC(=O)C[n+]2cc(-c3ccc(Cl)cc3)n3c2CCCCC3)C1 (stereo unspecified)	19.0	59.7	49.2	.	-12.4	102.3*
COC(=O)c1cc(NC(=O)/C=C/c2ccc3c(c2)OCO3)cc(C(=O)OC)c1	3.7	22.3	.	-2.6	48.3	.
O=C(NNC(=O)C1CCN(S(=O)(=O)c2ccc(Cl)cc2)CC1)c1ccccc1O	-8.4	87.0*	-1.4	8.4	11.6	32.9
O=C(NCCc1ccccc1)[C@H]1[C@H](CO)[C@H]2Cn3c(cccc3=O)[C@@H]1N2C(=O)C1CCC1	.	.	-3.1	.	.	.
C[C@@H]1CCCCO[C@H](CN(C)C(=O)Nc2cccc3ccccc23)[C@H](C)CN([C@@H](C)CO)C(=O)c2cc(N(C)C)ccc2O1	.	.	13.1	.	.	71.4*
O=C(Nc1cccc(F)c1)N1CCCCN2[C@@H](CO)[C@@H](c3ccc(-c4ccncc4)cc3)[C@@H]2C1	.	.	4.0	.	.	110.0*
COc1ccc(C(=O)NCCCNC(=O)c2cc3ccccc3[nH]2)cc1OC	75.5*	-0.5	7.5	-5.0	36.5	13.9
CO[C@@H](CN(C)C(=O)c1ccccc1F)[C@@H](C)CN([C@@H](C)CO)S(=O)(=O)c1ccc(Cl)cc1	.	.	-4.2	-2.8	.	.
C[C@@H]1CCCCO[C@H](CN(C)C(=O)c2ccncc2)[C@@H](C)CN([C@H](C)CO)C(=O)c2cc(NC(=O)NC3CCCCC3)ccc2O1	.	.	-1.7	.	.	-22.0
Cc1ccc(S(=O)(=O)N(C)C[C@@H]2Oc3ccc(NC(=O)Nc4ccc(C(F)(F)F)cc4)cc3CC(=O)N([C@@H](C)CO)C[C@@H]2C)cc1	.	.	51.5*	-54.6	.	81.1*
CNC(=O)CCc1nc(-c2ccc(C(C)(C)C)cc2)no1	-1.9	-52.1	.	.	-8.6	.
Cc1ccsc1/C=N\NC(=O)c1n[nH]c2c1CCC2	34.9	-4.9	.	-6.4	68.6*	19.6
CCn1c(Cl)c(C=O)s/c1=N\S(=O)(=O)c1ccccc1	0.3	99.3*	14.1	50.1*	-55.2	9.6
CCCNC(=O)N1[C@H](CO)[C@@H]2c3ccccc3N(C(=O)c3ccc(F)cc3)C[C@@H]21	.	.	-3.4	.	.	-14.9
Nc1nc(=S)c2ncn(C3OC(CO)C(O)C3O)c2[nH]1 (stereo unspecified)	9.0	-32.6	12.1	6.0	18.3	24.6
C[C@@H]1CN([C@H](C)CO)S(=O)(=O)c2ccc(-c3cncnc3)cc2O[C@@H]1CN(C)C(=O)c1ccc2c(c1)OCO2	.	.	-4.8	-3.6	.	.
Cc1nn(C(C)(C)C)c(C)c1/C=N/OC(=O)Nc1ccc(Cl)cc1	73.8*	.	87.1*	-5.0	94.2*	79.3*
C[C@H](CO)N1C[C@H](C)[C@@H](CN(C)C(=O)Nc2cc(F)ccc2F)Oc2cc(/C=C/c3ccccc3)ccc2S1(=O)=O	.	.	22.3	9.5	.	66.4*
O=C(CCN1CCCCC1)N[C@H]1CC[C@H](CCNS(=O)(=O)c2ccc(F)cc2)O[C@H]1CO	.	.	3.9	.	.	-24.7
C[C@@H]1CN([C@H](C)CO)C(=O)c2cc(NC(=O)Nc3ccccc3)ccc2O[C@@H](C)CCCCO[C@H]1CN(C)Cc1ccccc1	.	.	10.1	5.4	.	-18.7
SMILES	EBV LMP1 NFkB	Shn3 inh set2	EWS-Fli inh	FN deposition inh	aSyn UTR inh	PAX8 reporter
CNC(=O)C[C@@H]1CC[C@@H]2[C@@H](COc3ccc(NC(=O)c4ccc(OC)cc4)cc3C(=O)N2C)O1	.	.	-8.2	12.1	.	-4.3
O=C(C[C@@H]1C[C@@H]2c3cc(NS(=O)(=O)c4ccc(F)cc4)ccc3O[C@@H]2[C@H](CO)O1)NCc1ccccc1	.	.	-1.3	-1.8	.	15.5
COc1nn(-c2ccccc2)c(=O)c(Cl)c1Cl	1.2	2.3	76.0*	12.3	-347.4	117.2*
CC1CN(c2ncc(/C=N/NC(=O)c3ccccc3O)s2)CC(C)O1 (stereo unspecified)	-4.0	-16.2	4.4	4.8	0.2	-14.9
CC1(C)Oc2ccc3ccc(=O)oc3c2C[C@H]1O[C@@H]1O[C@H](CO)[C@@H](O)[C@H](O)[C@H]1O	-8.2	18.9	-7.8	0.9	.	-4.4
N#Cc1c(NC(=O)CSc2ncn[nH]2)sc2c1CCCCC2	36.2	60.4	.	-1.8	82.5*	.
Cn1c(N2CCOCC2)c(/C=N/OC(=O)c2cccnc2Cl)c2ccccc21	-7.6	7.3	-4.7	18.8	-42.0	-14.3
C[C@@H]1CN(C)C(=O)Cc2cc(N)ccc2O[C@@H]1CN(C)S(C)(=O)=O	.	.	.	-1.0	.	.
C[C@H]1CCCCO[C@@H](CN(C)Cc2ccc(C(=O)O)cc2)[C@@H](C)CN([C@@H](C)CO)C(=O)c2cc(NS(=O)(=O)c3ccc(Cl)cc3)ccc2O1	.	.	-16.8	9.9	.	86.6*
C[C@@H]1CN([C@@H](C)CO)C(=O)c2cc(NC(=O)Nc3ccc(C(F)(F)F)cc3)ccc2O[C@@H](C)CCCCO[C@@H]1CN(C)Cc1ccccc1	.	.	-3.1	-4.0	.	78.6*
C[C@@H]1CN([C@H](C)CO)C(=O)c2cccc(NC(=O)Nc3cccc4ccccc34)c2O[C@H]1CN(C)C(=O)Nc1ccc(C(F)(F)F)cc1	.	.	9.7	.	.	80.6*
Cc1ccc2nc(Cl)c(-c3ccccc3)cc2c1	.	-52.4	-37.0	8.4	74.2*	-47.2
Cc1noc(C)c1NC(=O)Nc1ccc2c(c1)CC(=O)N([C@@H](C)CO)C[C@@H](C)[C@H](CN(C)Cc1ccc(C(=O)O)cc1)O2	.	.	-7.0	-1.5	.	.
CCc1nnc(NC(=O)CCS(=O)(=O)c2ccccc2)s1	7.7	-12.9	-28.5	5.3	-14.0	9.4
CC(C)NC(=O)N(C)C[C@@H]1Oc2ncc(C#CC3CC3)cc2C(=O)N([C@@H](C)CO)C[C@@H]1C	.	.	4.3	-4.7	.	-15.5
O=C(CCN1C(=O)/C(=C/c2ccccc2)SC1=S)Nc1ccccn1	1.0	-3.6	2.6	-20.7	10.7	6.3
CCCCc1nnc(NC(=O)CCS(=O)(=O)c2ccc(C)cc2)s1	6.6	3.9	-23.9	2.8	.	78.8*
CCC(=O)N1C[C@@H](C)[C@@H](OC)CN(C)C(=O)c2ccc(NC(=O)C3CC3)cc2OC[C@H]1C	.	.	-4.3	-6.4	.	-3.4
